According to ChEMBL document CHEMBL1149142, “Synthesis, biological activity and molecular modeling of 6-benzylthioinosine analogues as subversive substrates of Toxoplasma gondii adenosine kinase” (2004):

How the values were obtained:
[1] = Effect of compound on percent survival of human fibroblast cells in culture was determined at 50 uM; format: functional; conditions: read-out: Survival
How it was run: (§1)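 Uninfected human foreskin fibroblast monolayers (≤30 passages) in RPMI 1640 are attached for at least 24 h at 37 °C in 5% CO2. Compound is added at the same concentrations as in the parasite assay and incubated 48 h. MTT is added for 4 h, formazan is dissolved in DMSO, and absorbance is read at 540 nm; at least triplicates.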

[2] = system: Toxoplasma gondii; test: Effect of compound on percent survival of wild type (RH) strain of Toxoplasma gondii grown in human fibroblast cells at 50 uM; format: functional
How it was run: (§2)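 Human foreskin fibroblast monolayers (≤30 passages) in RPMI 1640 are infected with tachyzoites at one parasite per cell in 3% FBS for 1 h, then washed, with FBS kept at 10%. Compound is added in 50% ethanol stock (2.5% ethanol final) and incubated 18 h. Medium is replaced with drug-free [5,6-3H]uracil (2 μCi/mL) for 6 h. TCA-precipitable radioactivity is counted; at least triplicates.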

[3] = Effect of compound on percent survival of human fibroblast cells in culture was determined at 5 uM; format: functional; conditions: read-out: Survival; how it was run: as §1
[4] = system: Toxoplasma gondii; test: Effect of compound on percent survival of wild type (RH) strain of Toxoplasma gondii grown in human fibroblast cells at 5 uM; format: functional; how it was run: as §2
[5] = system: Toxoplasma gondii; test: Effect of compound on percent survival of wild type (RH) strain of Toxoplasma gondii grown in human fibroblast cells at 0 uM; format: functional; how it was run: as §2
[6] = Effect of compound on percent survival of human fibroblast cells in culture was determined at 25 uM; format: functional; conditions: read-out: Survival; how it was run: as §1
[7] = Effect of compound on percent survival of human fibroblast cells in culture was determined at 10 uM; format: functional; conditions: read-out: Survival; how it was run: as §1
[8] = Effect of compound on percent survival of human fibroblast cells in culture was determined at 0 uM; format: functional; how it was run: as §1
[9] = system: Toxoplasma gondii; test: Effect of compound on percent survival of wild type (RH) strain of Toxoplasma gondii grown in human fibroblast cells at 25 uM; format: functional; how it was run: as §2
[10] = system: Toxoplasma gondii; test: Effect of compound on percent survival of wild type (RH) strain of Toxoplasma gondii grown in human fibroblast cells at 10 uM; format: functional; how it was run: as §2
[11] = system: Toxoplasma gondii; test: Effect of compound on percent survival of adenosine kinase deficient strain of Toxoplasma gondii (TgAKe-3) grown in human fibroblast cells at 50 uM; format: functional; how it was run: as §2
[12] = system: Toxoplasma gondii; test: Effect of compound on percent survival of adenosine kinase deficient strain of Toxoplasma gondii (TgAKe-3) grown in human fibroblast cells at 10 uM; format: functional; how it was run: as §2
[13] = system: Toxoplasma gondii; test: Effect of compound on percent survival of adenosine kinase deficient strain of Toxoplasma gondii (TgAKe-3) grown in human fibroblast cells at 25 uM; format: functional; how it was run: as §2
[14] = system: Toxoplasma gondii; test: Effect of compound on percent survival of adenosine kinase deficient strain of Toxoplasma gondii (TgAKe-3) grown in human fibroblast cells at 5 uM; format: functional; how it was run: as §2
[15] = system: Toxoplasma gondii; test: Effect of compound on percent survival of adenosine kinase deficient strain of Toxoplasma gondii (TgAKe-3) grown in human fibroblast cells at 0 uM; format: functional; how it was run: as §2
[16] = substrate: COc1ccc(CSc2ncnc3c2ncn3[C@@H]2O[C@H](CO)[C@@H](O)[C@H]2O)cc1; test: (§3) Binding affinity at Toxoplasma gondii adenosine kinase.
How it was run: (§4)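 Purified recombinant T. gondii adenosine kinase was expressed in E. coli BL21(DE3)pLysS and purified on two Q-Sepharose columns. The assay contained 50 mM Tris-Cl pH 7.4, 2.5 mM ATP, 5 mM MgCl2, 5 mM creatine phosphate, creatine kinase and 5 μM [8-14C]adenosine, with varied analogue concentrations. Incubation was at 37 °C, stopped by boiling. [14C]AMP was resolved by TLC. Apparent Ki from Dixon plots was taken as apparent Km.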

[17] = substrate: OC[C@H]1O[C@@H](n2cnc3c(SCc4ccccc4Cl)ncnc32)[C@H](O)[C@@H]1O; test: as §3; how it was run: as §4
[18] = substrate: Cc1cc(C)c(CSc2ncnc3c2ncn3[C@@H]2O[C@H](CO)[C@@H](O)[C@H]2O)c(C)c1; test: as §3; how it was run: as §4
[19] = substrate: OC[C@H]1O[C@@H](n2cnc3c(SCc4cccc(C(F)(F)F)c4)ncnc32)[C@H](O)[C@@H]1O; test: as §3; how it was run: as §4
[20] = substrate: OC[C@H]1O[C@@H](n2cnc3c(SCc4ccc(F)cc4)ncnc32)[C@H](O)[C@@H]1O; test: as §3; how it was run: as §4
[21] = substrate: OC[C@H]1O[C@@H](n2cnc3c(SCc4ccc(Br)cc4)ncnc32)[C@H](O)[C@@H]1O; test: as §3; how it was run: as §4
[22] = substrate: OC[C@H]1O[C@@H](n2cnc3c(SCc4ccccc4)ncnc32)[C@H](O)[C@@H]1O; test: as §3; how it was run: as §4
[23] = substrate: OC[C@H]1O[C@@H](n2cnc3c(SCc4ccc(Cl)c(Cl)c4)ncnc32)[C@H](O)[C@@H]1O; test: as §3; how it was run: as §4
[24] = substrate: COC(=O)c1ccc(CSc2ncnc3c2ncn3[C@@H]2O[C@H](CO)[C@@H](O)[C@H]2O)cc1; test: as §3; how it was run: as §4
[25] = substrate: Cc1ccc(CSc2ncnc3c2ncn3[C@@H]2O[C@H](CO)[C@@H](O)[C@H]2O)cc1; test: as §3; how it was run: as §4
[26] = substrate: CC(C)(C)c1ccc(CSc2ncnc3c2ncn3[C@@H]2O[C@H](CO)[C@@H](O)[C@H]2O)cc1; test: as §3; how it was run: as §4
[27] = substrate: Cc1cccc(CSc2ncnc3c2ncn3[C@@H]2O[C@H](CO)[C@@H](O)[C@H]2O)c1; test: as §3; how it was run: as §4
[28] = substrate: OC[C@H]1O[C@@H](n2cnc3c(SCc4ccc(Cl)cc4Cl)ncnc32)[C@H](O)[C@@H]1O; test: as §3; how it was run: as §4
[29] = substrate: O=[N+]([O-])c1cccc(CSc2ncnc3c2ncn3[C@@H]2O[C@H](CO)[C@@H](O)[C@H]2O)c1; test: as §3; how it was run: as §4
[30] = substrate: OC[C@H]1O[C@@H](n2cnc3c(SCc4ccc(Cl)cc4)ncnc32)[C@H](O)[C@@H]1O; test: as §3; how it was run: as §4
[31] = substrate: O=[N+]([O-])c1ccc(CSc2ncnc3c2ncn3[C@@H]2O[C@H](CO)[C@@H](O)[C@H]2O)cc1; test: as §3; how it was run: as §4
[32] = substrate: Cc1ccccc1CSc1ncnc2c1ncn2[C@@H]1O[C@H](CO)[C@@H](O)[C@H]1O; test: as §3; how it was run: as §4
[33] = substrate: OC[C@H]1O[C@@H](n2cnc3c(SCc4c(F)cccc4Cl)ncnc32)[C@H](O)[C@@H]1O; test: as §3; how it was run: as §4
[34] = substrate: OC[C@H]1O[C@@H](n2cnc3c(SCc4ccc(OC(F)(F)F)cc4)ncnc32)[C@H](O)[C@@H]1O; test: as §3; how it was run: as §4
[35] = substrate: N#Cc1ccc(CSc2ncnc3c2ncn3[C@@H]2O[C@H](CO)[C@@H](O)[C@H]2O)cc1; test: as §3; how it was run: as §4
[36] = substrate: Nc1ncnc2c1ncn2[C@@H]1O[C@H](CO)[C@@H](O)[C@H]1O; test: as §3; how it was run: as §4

Molecule: Nc1ccc(S(=O)(=O)Nc2ncccn2)cc1 [SULFADIAZINE]
- viability at 50 µM [1]: 100%
- survival at 50 µM [2]: 46.6%
- viability at 5 µM [3]: 98.2%
- survival at 5 µM [4]: 75.7%
- Survival [5]: 100%
- viability at 25 µM [6]: 99.8%
- viability at 10 µM [7]: 99.7%
- Survival [8]: 100%
- survival at 25 µM [9]: 59.2%
- survival at 10 µM [10]: 64.5%

Molecule: OC[C@H]1O[C@@H](n2cnc3c(SCc4ccc(Cl)cc4Cl)ncnc32)[C@H](O)[C@@H]1O
- viability at 50 µM [1]: 99.5%
- survival at 50 µM [11]: 100%
- survival at 50 µM [2]: 0%
- viability at 5 µM [3]: 98.1%
- survival at 5 µM [4]: 94.8%
- survival at 10 µM [12]: 100%
- survival at 25 µM [13]: 100%
- Survival [5]: 100%
- viability at 25 µM [6]: 94%
- viability at 10 µM [7]: 99.2%
- Survival [8]: 100%
- survival at 25 µM [9]: 34.5%
- survival at 5 µM [14]: 100%
- survival at 10 µM [10]: 79.1%
- Survival [15]: 100%

B1: Adenosine kinase (Toxoplasma gondii), Q9TVW2 (protein)
chain: MAVDSSNSATGPMRVFAIGNPILDLVAEVPSSFLDEFFLKRGDATLATPEQMRIYSTLDQFNPTSLPGGSALNSVRVVQKLLRKPGSAGYMGAIGDDPRGQVLKELCDKEGLATRFMVAPGQSTGVCAVLINEKERTLCTHLGACGSFRLPEDWTTFASGALIFYATAYTLTATPKNALEVAGYAHGIPNAIFTLNLSAPFCVELYKDAMQSLLLHTNILFGNEEEFAHLAKVHNLVAAEKTALSTANKEHAVEVCTGALRLLTAGQNTGATKLVVMTRGHNPVIAAEQTADGTVVVHEVGVPVVAAEKIVDTNGAGDAFVGGFLYALSQGKTVKQCIMCGNACAQDVIQHVGFSLSFTSLPC
- Km [16]: 2.6 µM
- Km [17]: 1.4 µM
- Km [18]: 150 µM
- Km [19]: 2.9 µM
- Km [20]: 1.2 µM
- Km [21]: 7.5 µM
- Km [22]: 2.4 µM
- Km [23]: 2.5 µM
- Km [24]: 96.1 µM
- Km [25]: 3.3 µM
- Km [26]: 113 µM
- Km [27]: 1.3 µM
- Km [28]: 0.7 µM
- Km [29]: 3 µM
- Km [30]: 2.1 µM
- Km [31]: 1.1 µM
- Km [32]: 1.5 µM
- Km [33]: 37.7 µM
- Km [34]: 141 µM
- Km [35]: 0.9 µM
- Km [36]: 2.4 µM
